Compound activity deposited in PubChem by several laboratories.
Furin inhibitor = human furin inhibition; purified furin, fluorogenic substrate cleavage; inhibition, % at 20 µM or 30 µM; 0.061% of 220,000 active; in the data active = inhibition above about 25%
Thrombin inh = blocks human thrombin protease activity | AID 1046 | alpha-thrombin, Boc-VPR-AMC fluorogenic substrate cleavage | 0.26% of 220,000 active | inhibition, % at 5 µM | P00734;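 active = inhibition at or above 40%; inactive = inhibition below 40%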;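 also: 0% = enzyme with no compound and 100% = wells without enzyme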
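Material: Human alpha-thrombin protein | Buffer or medium: pH 7.5 Tris-saline with Tween 20 | Reagent: Boc-VPR-AMC substrate, 15 µM final | Schedule: Reaction at ambient temperature | Detection: AMC fluorescence at 355 nm excitation and 460 nm emission | Evaluation: Percent inhibition scaled between no-compound controls and no-enzyme blanks | Controls: no-compound enzyme wells and no-enzyme blanks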
FXIa inh 1536 = blocks human coagulation factor XIa protease activity. P03951. purified FXIa, Boc-Glu-Ala-Arg-AMC fluorogenic substrate. inhibition, % at 5 µM. 0.14% of 220,000 active. AID 798;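 active = inhibition of at least 40%; inactive = inhibition below 40%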;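 also: fluorescence of freed AMC excited at 355 nm; 0% = enzyme without compound and 100% = no enzyme blank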
KLK5 inh = blocks human kallikrein 5 protease activity | AID 873 | Q9Y337 | inhibition, % at 5 µM | recombinant hK5, fluorogenic AMC substrate cleavage | 0.59% of 210,000 active;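 active = inhibition of 40% or more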;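 also: 0% = enzyme controls without compound and 100% = no-enzyme blanks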
FXIIa inh = factor XIIa (human) inhibition | P00748 | purified FXIIa, Boc-QGR-AMC fluorogenic substrate, 2 h | inhibition, % at 5 µM | 0.3% of 220,000 active; in the data active = inhibition above about 40%;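 also: 0% = enzyme with no compound and 100% = blank without enzyme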
Target sequence (P00748 20-372 limits assumed): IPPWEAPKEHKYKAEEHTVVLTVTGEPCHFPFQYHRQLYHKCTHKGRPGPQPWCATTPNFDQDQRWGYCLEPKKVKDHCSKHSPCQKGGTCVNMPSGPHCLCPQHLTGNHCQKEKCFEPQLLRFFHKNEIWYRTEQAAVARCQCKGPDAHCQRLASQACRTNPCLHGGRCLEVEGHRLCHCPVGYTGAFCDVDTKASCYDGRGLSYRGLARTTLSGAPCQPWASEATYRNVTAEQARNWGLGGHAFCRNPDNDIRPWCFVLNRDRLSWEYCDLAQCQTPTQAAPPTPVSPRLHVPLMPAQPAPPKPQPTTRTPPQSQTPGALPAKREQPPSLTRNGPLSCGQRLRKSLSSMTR
Target sequence (P00748 373-615 limits assumed): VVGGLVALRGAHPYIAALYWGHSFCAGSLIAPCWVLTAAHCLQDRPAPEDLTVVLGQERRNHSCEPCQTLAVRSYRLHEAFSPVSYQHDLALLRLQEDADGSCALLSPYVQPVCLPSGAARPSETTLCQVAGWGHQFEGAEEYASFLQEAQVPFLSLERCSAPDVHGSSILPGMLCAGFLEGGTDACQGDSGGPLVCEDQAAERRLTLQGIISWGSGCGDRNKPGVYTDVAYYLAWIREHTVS
An asterisk follows results filed as active; / = no result given. In the library only some 1.1% were active in any assay of this set; here they are far more common.

SMILES	Furin inhibitor	Thrombin inh	FXIa inh 1536	KLK5 inh	FXIIa inh
CC(C)C(NS(=O)(=O)c1ccccc1)C(=O)OCc1cc([N+](=O)[O-])cc2c1OCOC2 (stereo not given)	-9.7	48.2*	11.3	39.2	6.6
O=C(Nc1nc(-c2ccc(Cl)s2)cs1)c1cccs1	-12.2	39.1	91.0*	15.6	73.3*
Cc1cc(N2CCN(c3ccccc3)CC2)nc(N)n1	-19.4	-2.6	-1.6	-12.5	4.8
CCN(CC)S(=O)(=O)c1ccc2c(c1)c(=O)c(C(=O)NCc1ccc3c(c1)OCO3)cn2C	-26.8	64.2*	7.4	-2.9	13.5
CCCCOc1ccc(-c2nnn(C(C)(C)C(=O)OC)n2)cc1	-284.1	2.0	-11.2	139.8*	-3.1
CCOc1ccc(C(=O)Nc2ccc(Cc3ccncc3)cc2)cc1Br	-27.2	-4.4	-2.8	-12.7	6.2
CC(=O)N1CCN(S(=O)(=O)c2ccc(Cl)cc2F)CC1	-15.6	-4.7	9.0	-4.3	7.6
COc1ccccc1CN1C[C@@H]2C[C@@H](c3[nH]c4c(C)cccc4c3C)N3CCC[C@@]23C1=O	-15.3	-3.7	-3.6	/	1.3
CCC(=O)c1ccc(OCc2ccc(C(=O)OC)cc2)c(OC)c1	-17.3	13.1	0.8	57.4*	25.1
CC1(C)CC2CC(C)(CN2C(=O)Cc2ccccc2)C1 (stereo not given)	-4.3	0.9	10.2	2.1	20.1
CCN=C1SCC(=O)N1c1ccc(OC)cc1	-21.2	13.6	7.2	43.5*	11.3
Clc1ccccc1OCc1nc(-c2ccccn2)no1	-30.8	2.3	3.4	48.2*	1.4
O=C(Nc1cc(Cl)cc(Cl)c1)c1cnn2cccnc12	-12.9	24.3	11.5	68.8*	17.9
Cc1cc(C)cc(OCC(=O)NNC(=O)CN2C(=O)c3ccccc3C2=O)c1	-7.8	84.9*	2.7	53.5*	2.5
CN(c1ccc(C(=O)NCc2ccccc2)cc1)S(C)(=O)=O	-17.7	25.4	6.2	40.1*	23.4
Cc1onc(-c2ccccc2Cl)c1C(=O)Oc1cccc2cccnc12	-16.5	-0.6	-6.0	-0.4	7.2
CC1(C)CC(=O)C(C=Nc2ccccc2Sc2ccccc2)=C(O)C1	-13.3	8.3	0.6	43.8*	1.7
Cn1c(C(=O)N2CCCCCC2)cc2c(=O)n(C)c3ccccc3c21	-3.8	-0.4	4.5	-13.1	19.1
COc1cccc(CN2CCNC(=O)C2CC(=O)N(C)Cc2cnccn2)c1OC (stereo not given)	-19.5	-7.9	-0.5	-4.6	3.9
O=C(OC1CCCCC1=O)c1cc(Cl)ccc1[N+](=O)[O-] (stereo not given)	-21.8	-0.2	1.2	4.8	11.0
O=[N+]([O-])c1cccc(/C([O-])=C(/C(=S)Nc2ccccc2)[n+]2ccccc2)c1	-11.2	-4.4	21.6	-14.4	23.4
O=C1CN(C(=O)COC(=O)c2oc3ccccc3c2COc2ccccc2)c2ccccc2N1	-5.9	2.6	19.8	-16.8	47.0*
CCCCn1nnc(NC(=O)COc2ccc(Cl)c(C)c2)n1	-9.6	9.9	0.2	104.1*	7.2
O=C(Nc1ccc(Br)cc1)c1ccco1	-9.0	-9.3	2.3	-16.6	12.7
O=C1C(C=NCCCN2CCOCC2)=C(O)c2ccccc21	-9.1	11.7	1.4	59.1*	6.5
SMILES	Furin inhibitor	Thrombin inh	FXIa inh 1536	KLK5 inh	FXIIa inh
O=C(O)c1cn[nH]c1-c1cccc([N+](=O)[O-])c1	-25.9	-0.8	0.5	/	8.8
C=CCn1c(C)c(C(C)=O)c(N2CCN(C(c3ccccc3)c3ccccc3)CC2)nc1=S	-5.0	5.8	-6.5	0.2	8.6
COc1ccc(N2CCN(C(=O)CN3CCN(c4nc(-c5ccc(F)cc5)cs4)CC3)CC2)cc1	-28.2	-0.2	2.6	3.1	6.2
COc1ccc(CCNS(=O)(=O)c2ccc3c(c2)OCCO3)cc1OC	-13.0	24.3	9.7	68.9*	27.2
CCCCCCCCCCCC(=O)N1CC(=O)NC(=O)C1	-2.4	26.9	27.2	54.3*	46.2*
O=C(CN1CCOCC1)Nc1cccc(S(=O)(=O)N2CCCCCC2)c1	-13.8	/	0.5	-1.0	2.9
CC1CCN(S(=O)(=O)c2ccc3c(c2)c(=O)c(C(=O)NCc2ccco2)cn3C)CC1	-11.4	14.6	-2.3	-8.2	8.7
O=C(O)/C=C/C(=O)N1CCN(S(=O)(=O)c2cc(C(F)(F)F)ccc2Cl)CC1	-6.9	17.7	33.8	53.1*	30.8
O=C(N/N=C/c1ccc(F)cc1)c1ccccc1	-20.1	-7.3	-0.2	1.8	9.8
COc1ccccc1NC(=S)N(Cc1ccco1)Cc1cc2cc(C)ccc2[nH]c1=O	-14.0	47.7*	13.8	38.3	16.4
COC(=O)c1ccc(Nc2nc(C)cc(=O)[nH]2)cc1	-11.3	3.0	24.0	-15.9	41.5*
